# Screens: PubChem BioAssay, The Scripps Research Institute Molecular Screening Center
# HTRA1 inhibitor = inhibitors of human serine peptidase HTRA1; Q92743; recombinant HTRA1, FP-rhodamine activity-based probe, fluorescence polarization; inhibition, % at 5.96 µM; 340,000 tested, 0.5% active; AID 504803; in the data active means inhibition above about 36%
# PAFAH1B3 FP inh = PAFAH1B3 (human) inhibition; AID 492972; recombinant PAFAH1B3, FP-rhodamine probe, fluorescence polarization; 340,000 tested, 0.28% active; Q15102; inhibition, % at 3.39 µM;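 active means inhibition above the screen-wide average of all tested compounds plus 3 SD, cut at about 25% in these data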
# Target sequence (Q15102 whole entry, looked up): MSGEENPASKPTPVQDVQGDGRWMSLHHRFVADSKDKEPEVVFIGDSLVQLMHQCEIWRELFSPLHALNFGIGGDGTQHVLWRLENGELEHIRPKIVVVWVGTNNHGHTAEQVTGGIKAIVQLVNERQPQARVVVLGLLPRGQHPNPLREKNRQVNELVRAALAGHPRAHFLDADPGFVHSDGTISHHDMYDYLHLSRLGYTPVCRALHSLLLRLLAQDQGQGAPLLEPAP
# pPAFAH FP inh = inhibitors of human plasma PAF acetylhydrolase (pPAFAH); Q13093; recombinant pPAFAH, FP-rhodamine probe fluorescence polarization; inhibition, % at 3.39 µM; 330,000 tested, 1.5% active;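 active means inhibition above the mean inhibition across the screen plus 3 SD, cut at about 25% in these data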;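 further: inhibitors block binding of the rhodamine activity-based probe so polarization drops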
# PAFAH1B2 FP inh = blocks human PAF acetylhydrolase 1b catalytic subunit 2 | P68402 | recombinant PAFAH1B2, FP-rhodamine activity probe, fluorescence polarization | inhibition, % at 3.39 µM | 340,000 tested, 1.2% active;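 active means inhibition above the mean of all tested compounds plus 3 SD, cut at about 24% in these data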
# PAFAH2 FP inh = inhibitors of human PAFAH2; 340,000 tested, 0.99% active; inhibition, % at 3.39 µM; recombinant PAFAH2, FP-rhodamine activity probe, fluorescence polarization;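 active means inhibition above the mean over all tested compounds plus 3 SD, cut at about 30% in these data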;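 further: inhibitors block probe labeling of enzyme so polarization drops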
# mABHD4 FP = inhibitors of mouse ABHD4; Q8VD66; inhibition, % at 8.92 µM; AID 720543; 370,000 tested, 0.54% active; purified mABHD4, FP-Rh probe fluorescence polarization;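 active means inhibition exceeding the mean over every tested compound plus 3 SD, cut at about 30% in these data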
# Target sequence (Q8VD66 whole entry, looked up): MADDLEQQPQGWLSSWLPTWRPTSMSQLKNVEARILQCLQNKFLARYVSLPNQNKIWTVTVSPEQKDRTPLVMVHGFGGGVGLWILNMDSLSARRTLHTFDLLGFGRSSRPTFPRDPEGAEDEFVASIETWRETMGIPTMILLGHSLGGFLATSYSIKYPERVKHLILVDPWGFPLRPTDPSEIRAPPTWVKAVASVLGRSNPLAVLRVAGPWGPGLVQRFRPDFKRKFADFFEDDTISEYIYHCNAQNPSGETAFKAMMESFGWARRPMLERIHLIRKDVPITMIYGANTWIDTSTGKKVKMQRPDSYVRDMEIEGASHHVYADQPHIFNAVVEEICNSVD
#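 Material: mouse ABHD4 enzyme, wild type; Benchmarks: S159A mutant high control, sample median low control; Buffer or medium: HEPES pH 7.0, NaCl, Pluronic buffer; Signal: fluorescence polarization; Read-out: percent inhibition of probe binding, normalized to plate controls; Timing: pre-incubation 45 min, probe exposure 60 min, at 25 °C; Dosing: 8.92 µM, single dose.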
# mABHD4 conf = ABHD4 (mouse) inhibition, FP confirmation | shares compounds with mABHD4 FP | purified mABHD4, FP-Rh probe fluorescence polarization | inhibition, % at 8.92 µM | 1,800 tested, 55% active;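 active means mean inhibition across replicates above the hit cutoff set in the primary screen, cut at about 30% in these data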
# Hits are given with their value; n = inactive; x = no result shown. In the library only some 2.8% were active in any assay of this set; here they are far more common.
SMILES,HTRA1 inhibitor,PAFAH1B3 FP inh,pPAFAH FP inh,PAFAH1B2 FP inh,PAFAH2 FP inh,mABHD4 FP,mABHD4 conf
F[B-](F)(F)COCc1ccccc1C#Cc1ccccc1,x,x,x,x,x,77.1,78.5
COc1cccc(Nc2ccc(C(=O)O)cc2[N+](=O)[O-])c1,n,n,n,n,n,36,47
CCCCCCN1CCS(=O)(=O)N(Cc2ccc(F)cc2)C(C(=O)OC)C1 (stereo unspecified),x,x,x,x,x,n,x
COCCN(C[C@@H]1[C@H](c2ccccc2)[C@H](CO)N1c1nc(C)c(C)s1)S(=O)(=O)c1ccccc1[N+](=O)[O-],x,x,x,x,x,n,x
COc1ccc2nc(NC(=O)Nc3cccc4ccccc34)sc2c1,n,n,n,n,n,30,n
c1cc2c(cc1CNc1ccc(N3CCOCC3)cc1)OCO2,n,n,n,n,n,29.6,n
Cc1nnc(NS(=O)(=O)c2ccc(N)cc2)s1,n,n,n,n,n,n,x
CCOc1ccc(NC(=O)CSc2nnc(-c3n[nH]c4c3CCC4)n2N)cc1,x,x,x,x,x,n,x
Nc1ccc2nc3c(=O)n(CCc4ccccc4)c(=O)[nH]c3nc2c1,x,x,n,x,x,40,30
COc1ccccc1N1CCN(CCCCOc2ccc(C)cc2C)CC1,n,n,n,n,n,31,n
CCN(CC)S(=O)(=O)c1cccc(NC(=O)COC(=O)c2ccc(Br)o2)c1,n,n,n,n,n,n,x
CC12CC3(C)CC(C)(C1)CC(C(=O)NC1=NCCS1)(C2)C3,n,n,n,n,n,n,x
COc1ccccc1NS(=O)(=O)c1ccc(O)c(C(N)=O)c1,n,n,n,n,n,n,x
COc1ccccc1N(C(C)=O)C1=C(Cl)C(=O)c2ccccc2C1=O,n,x,x,x,x,39.4,46.5
Nc1cc(Cl)nc(N/N=C/c2c(O)ccc3ccccc23)n1,n,n,n,n,n,32.0,n
Cc1ccc(Nc2nc(NCc3ccco3)c3ccccc3n2)cc1,n,n,n,n,n,36,41
O=S1(=O)c2ccccc2N=NN1Cc1ccc(Cl)cc1,n,n,n,n,n,46,54
Cc1ccccc1S(=O)(=O)N1C(c2ccc(Cl)c(Cl)c2)CC=C(C(=O)O)C1c1cccc(Br)c1 (stereo unspecified),x,x,x,x,x,n,x
Cc1cccc(N2C(=O)SC(N(C)c3ccccc3)C2=O)c1 (stereo unspecified),n,n,n,n,n,64,n
Cc1ccccc1CNS(=O)(=O)c1ccc2c(c1)C(C)(C)C(=O)N2C,n,n,n,n,n,n,x
CCOC(=O)c1ccc(N2NC(=O)/C(=C/c3ccc(OC(=O)c4ccco4)c(OC)c3)C2=O)cc1,x,x,n,x,x,33,n
N/C(Cc1cccc2ccccc12)=N\OC(=O)c1ccccc1F,n,n,x,n,n,47.7,n
CC(=O)N(/N=C1/C(=O)Nc2ccccc21)c1ccccc1,n,n,n,n,n,n,x
CC(C)c1ccc(Nc2ccc(C(=O)O)cc2[N+](=O)[O-])cc1,n,n,n,n,n,61,69
Oc1ccccc1Nc1nc(NCc2ccccc2)c2ccccc2n1,n,n,n,n,n,43,55
SMILES,HTRA1 inhibitor,PAFAH1B3 FP inh,pPAFAH FP inh,PAFAH1B2 FP inh,PAFAH2 FP inh,mABHD4 FP,mABHD4 conf
NNC(=O)c1cc(-c2ccc(N)cc2)nc2ccc(Br)cc12,x,x,n,x,x,40,n
S=C(NC1CCCCC1)N(CCc1nc2ccccc2[nH]1)C1CCCC1,n,n,n,n,n,51,53
COc1cc(/C=N/NC(=O)c2cccc([N+](=O)[O-])c2)cc(OC)c1O,n,n,n,n,n,n,x
CC(=O)OCC(=O)Nc1ccc(SC(F)F)cc1,n,n,n,n,n,n,x
O=C(CSc1nnc(-c2ccccc2)n1Cc1ccco1)Nc1ccc(OCc2ccccc2)cc1,x,x,x,x,x,n,x
CNc1sc(C(=O)c2ccc(F)cc2)c(N)c1-c1nc2ccccc2s1,n,n,n,n,n,32,68
C/C(CC(=O)Nc1ccc2ccccc2c1)=N\NC(=O)c1cnccn1,n,n,n,n,n,n,x
CCN(CC)c1ccc2cc(C(N)=O)c(=O)oc2c1,n,n,n,n,n,41.4,n
COc1cc(-c2csc(N3CCC(C(N)=O)CC3)n2)cc(OC)c1OC,x,x,x,x,x,n,x
CC(C)C[C@@H]1COc2cc(Br)ccc2S(=O)(=O)N1Cc1cn(CC2CCCCC2)nn1,x,x,x,x,x,n,x
COc1cc(/C=C2/S/C(=N/S(=O)(=O)c3ccccc3)NC2=O)c([N+](=O)[O-])cc1OC,n,n,n,n,n,n,x
Cc1cc(C(C)(C)CC(C)(C)C)ccc1OCCOCC[N+](C)(C)Cc1ccccc1,n,n,n,n,n,36,45
CCCCOc1ccc(C(=O)n2ccc3ccc(-c4ccc5ccn(Cc6cccc(C(=O)OC)c6)c5c4)cc32)cc1,x,x,x,x,x,n,x
CCCCC1OC2(C)OC(=N)C1(C#N)C(C#N)(C#N)C2c1ccccc1 (stereo unspecified),n,n,n,n,n,30,n
COc1ccc(S(=O)(=O)Nc2cc(Sc3ncn[nH]3)c(O)c3ccccc23)cc1,x,x,x,x,x,n,x
CC(C)(C)c1ccc(-c2cn(C[C@H](Cc3ccccc3)n3c(=O)c4ccccc4n3Cc3ccccc3)nn2)cc1,x,x,x,x,x,n,x
Nc1ncc(N=Nc2cc(C(=O)O)ccc2Cl)s1,n,n,26,n,n,42,62
COc1ccc(CCC(=O)Nc2ccc(C)c(S(=O)(=O)N(C)C)c2)cc1OC,n,n,n,n,n,n,x
C/C(=N\Nc1nc(-c2cc(C)ccc2C)cs1)c1cc2ccccc2oc1=O,n,n,n,n,n,n,x
CC(C)CCNC(=O)c1cc(-c2ccco2)nc2ccccc12,n,n,n,n,n,n,x
CCOC(=O)c1c(C)oc2c1c(CN1CCN(C(=O)OCC)CC1)c(O)c1ccccc12,n,n,n,n,n,31,39
CS(=O)(=O)c1ccc(C(=O)Nc2nc(-c3ccco3)c(-c3ccco3)s2)cc1,n,n,x,n,n,40,n
CN1CCc2cccc3c2C1Cc1ccc(O)c(O)c1-3 (stereo unspecified),n,n,n,n,n,53,n
CC(C)CC(=O)Nc1ccc(C(=O)COC(=O)C2=COCCO2)cc1,n,n,n,n,n,95,n
Fc1ccccc1N1CCN(c2nc(-c3cccs3)nc3ccccc23)CC1,n,n,n,n,n,33,n
Nc1ccc(-c2c3ccc(=O)cc-3oc3cc(O)ccc23)cc1C(=O)O,n,n,n,n,n,30,40
N/C(=N\OC(=O)C12CC3CC(CC(C3)C1)C2)c1ccccc1,n,n,n,n,n,n,x
